Measured values taken from ChEMBL document CHEMBL5058577, “EUbOPEN Chemogenomics Library 2 (Multiplex)” (2022).

Tested on: HEK-293T
Experiment: Multiplex assay against HEK293T
Type: toxicity, cell-based
Conditions: human
Method in brief: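 Live cells carried four stains from seeding: Hoechst33342, BioTracker Green Microtubule Cytoskeleton Dye, MitoTracker Red and Annexin V Alexa Fluor 680. They were imaged on a CQ1 microscope at 37°C and 5% CO2 after compound addition. Using CellPathfinder machine-learning gating, cells were split into Hoechst high-intensity objects or normal cells, normal cells into healthy, pyknosed or fragmented nuclei, and pyknosed cells into mitotic or apoptotic; tubulin, mitochondrial-mass and membrane-permeability phenotypes are per cents of healthy-nucleus cells.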

[1] = 12 h, 1 µM, compound concentration 1 uM, replicate 1
[2] = 12 h, 1 µM, compound concentration 1 uM, replicate 2
[3] = 12 h, 10 µM, compound concentration 10 uM, replicate 1
[4] = 12 h, 10 µM, compound concentration 10 uM, replicate 2
[5] = 24 h, 1 µM, compound concentration 1 uM, replicate 1
[6] = 24 h, 1 µM, compound concentration 1 uM, replicate 2
[7] = 24 h, 10 µM, compound concentration 10 uM, replicate 1
[8] = 24 h, 10 µM, compound concentration 10 uM, replicate 2
[9] = 48 h, 1 µM, compound concentration 1 uM, replicate 1
[10] = 48 h, 1 µM, compound concentration 1 uM, replicate 2
[11] = 48 h, 10 µM, compound concentration 10 uM, replicate 1
[12] = 48 h, 10 µM, compound concentration 10 uM, replicate 2

## CC(=O)NCCc1c(Cc2ccccc2)[nH]c2ccccc12 [LUZINDOLE]
[1]
  Population Apoptotic (%): 38%
  Population Fragmented Nuclei (%): 7%
  Population Healthy Nuclei (%): 79%
  Population Hoechst High Intensity Objects (%): 11%
  Population Membrane Permeable-Phenotype (%): 0%
  Population Mitochondria Different-Phenotype (%): 54%
  Population Mitotic Cells (%): 61%
  Population Normal (%): 88%
  Population Pyknosed Nuclei (%): 12%
  Population Tubulin-Different-Phenotype (%): 39%
  Total Cell Count: 412
[2]
  Population Apoptotic (%): 43%
  Population Fragmented Nuclei (%): 5%
  Population Healthy Nuclei (%): 80%
  Population Hoechst High Intensity Objects (%): 8%
  Population Mitochondria Different-Phenotype (%): 68%
  Population Mitotic Cells (%): 56%
  Population Normal (%): 91%
  Population Pyknosed Nuclei (%): 13%
  Population Tubulin-Different-Phenotype (%): 27%
  Total Cell Count: 304
[3]
  Population Apoptotic (%): 37%
  Population Fragmented Nuclei (%): 8%
  Population Healthy Nuclei (%): 77%
  Population Hoechst High Intensity Objects (%): 10%
  Population Membrane Permeable-Phenotype (%): 0%
  Population Mitochondria Different-Phenotype (%): 61%
  Population Mitotic Cells (%): 62%
  Population Normal (%): 89%
  Population Pyknosed Nuclei (%): 14%
  Population Tubulin-Different-Phenotype (%): 45%
  Total Cell Count: 379
[4]
  Population Apoptotic (%): 53%
  Population Fragmented Nuclei (%): 5%
  Population Healthy Nuclei (%): 80%
  Population Hoechst High Intensity Objects (%): 9%
  Population Mitochondria Different-Phenotype (%): 72%
  Population Mitotic Cells (%): 46%
  Population Normal (%): 90%
  Population Tubulin-Different-Phenotype (%): 35%
  Total Cell Count: 315
[5]
  Population Apoptotic (%): 20%
  Population Fragmented Nuclei (%): 12%
  Population Healthy Nuclei (%): 75%
  Population Hoechst High Intensity Objects (%): 7%
  Population Membrane Permeable-Phenotype (%): 0%
  Population Mitochondria Different-Phenotype (%): 33%
  Population Mitotic Cells (%): 80%
  Population Normal (%): 92%
  Population Pyknosed Nuclei (%): 11%
  Population Tubulin-Different-Phenotype (%): 26%
  Total Cell Count: 546
[6]
  Population Apoptotic (%): 40%
  Population Fragmented Nuclei (%): 7%
  Population Healthy Nuclei (%): 82%
  Population Hoechst High Intensity Objects (%): 8%
  Population Mitochondria Different-Phenotype (%): 45%
  Population Mitotic Cells (%): 60%
  Population Normal (%): 91%
  Population Pyknosed Nuclei (%): 10%
  Population Tubulin-Different-Phenotype (%): 18%
  Total Cell Count: 379
[7]
  Population Apoptotic (%): 40%
  Population Fragmented Nuclei (%): 9%
  Population Healthy Nuclei (%): 81%
  Population Hoechst High Intensity Objects (%): 10%
  Population Membrane Permeable-Phenotype (%): 1%
  Population Mitochondria Different-Phenotype (%): 40%
  Population Mitotic Cells (%): 60%
  Population Normal (%): 89%
  Population Pyknosed Nuclei (%): 8%
  Population Tubulin-Different-Phenotype (%): 32%
  Total Cell Count: 502
[8]
  Population Apoptotic (%): 28%
  Population Fragmented Nuclei (%): 11%
  Population Healthy Nuclei (%): 77%
  Population Hoechst High Intensity Objects (%): 11%
  Population Membrane Permeable-Phenotype (%): 0%
  Population Mitochondria Different-Phenotype (%): 58%
  Population Mitotic Cells (%): 71%
  Population Normal (%): 88%
  Population Pyknosed Nuclei (%): 11%
  Population Tubulin-Different-Phenotype (%): 24%
  Total Cell Count: 388
[9]
  Population Apoptotic (%): 24%
  Population Fragmented Nuclei (%): 16%
  Population Healthy Nuclei (%): 78%
  Population Hoechst High Intensity Objects (%): 3%
  Population Membrane Permeable-Phenotype (%): 1%
  Population Mitochondria Different-Phenotype (%): 16%
  Population Mitotic Cells (%): 75%
  Population Normal (%): 96%
  Population Pyknosed Nuclei (%): 5%
  Population Tubulin-Different-Phenotype (%): 12%
  Total Cell Count: 965
[10]
  Population Apoptotic (%): 46%
  Population Fragmented Nuclei (%): 12%
  Population Healthy Nuclei (%): 82%
  Population Hoechst High Intensity Objects (%): 6%
  Population Membrane Permeable-Phenotype (%): 0%
  Population Mitochondria Different-Phenotype (%): 23%
  Population Mitotic Cells (%): 53%
  Population Normal (%): 93%
  Population Tubulin-Different-Phenotype (%): 13%
  Total Cell Count: 522
[11]
  Population Apoptotic (%): 27%
  Population Fragmented Nuclei (%): 13%
  Population Healthy Nuclei (%): 79%
  Population Hoechst High Intensity Objects (%): 9%
  Population Membrane Permeable-Phenotype (%): 0%
  Population Mitochondria Different-Phenotype (%): 27%
  Population Mitotic Cells (%): 72%
  Population Normal (%): 90%
  Population Pyknosed Nuclei (%): 7%
  Population Tubulin-Different-Phenotype (%): 17%
  Total Cell Count: 742
[12]
  Population Apoptotic (%): 36%
  Population Fragmented Nuclei (%): 11%
  Population Healthy Nuclei (%): 82%
  Population Hoechst High Intensity Objects (%): 6%
  Population Mitochondria Different-Phenotype (%): 32%
  Population Mitotic Cells (%): 63%
  Population Normal (%): 93%
  Population Pyknosed Nuclei (%): 5%
  Population Tubulin-Different-Phenotype (%): 19%
  Total Cell Count: 573
